Screening data deposited in PubChem BioAssay by several laboratories.
iPSC survival up: increases survival of single human iPS cells. hiPSC single-cell survival, ATPlite luminescence; 100% = ROCK inhibitor wells, 0% = DMSO. survival enhancement, % at 20 µM. hit rate 0.044% among 360,000. AID 602274; in the data active = survival enhancement above about 18%;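 also: cells exposed to compounds for 16 hours before the ATP read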
UBC13 inh: human UBC13 polyubiquitination inhibition; P61088; UBC13 polyubiquitin chain formation, TR-FRET; inhibition, % at 20 µM; hit rate 0.47% among 330,000; in the data active = inhibition above about 45%, passing the limit was not always enough
MIN6 prolif: MIN6 beta-cell proliferation induction; MIN6 cells proliferation, ATPlite luminescence, 48 h; cells starved in 0.2% serum; 100% = growth in 10% serum; proliferation, % at 10 µM; hit rate 0.29% among 330,000; AID 2380;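 active = compounds whose signal lies at least 3.5 SD above the mean of all wells on their plate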;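 also: 0% = DMSO-treated cells in low-serum medium and 100% = 10% serum control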
MPTP inh: permeability transition pore inhibition; inhibition, % at 10 µM; AID 602449; hit rate 1.4% among 360,000; isolated mouse mitochondria, Ca2+ swelling absorbance, 30 min;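 active = inhibition of 50% or more, scaled per plate between neutral and stimulator controls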;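 also: 0% = DMSO wells given calcium and 100% = 1 mM EGTA wells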
Exocytosis inh: lytic granule exocytosis inhibition. TALL-104 LAMP-1 surface exposure, flow cytometry; cells stimulated with thapsigargin and PMA. inhibition, % at 10 µM. hit rate 0.66% among 360,000;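 active = inhibition above about 55%, limit read from the data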
Apaf-1 inh: human Apaf-1 inhibition | reconstituted apoptosome caspase-3 activity, DEVD-Rh110 fluorescence | inhibition, % at 20 µM | hit rate 0.71% among 330,000 | AID 489030; active = inhibition of at least 40% at 20 µM;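 also: plate controls were DMSO wells for no effect and DEVD-CHO caspase inhibitor wells for full effect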
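Assay system – apoptosome proteins · Medium – Hepes buffer, pH 7.5 · Also added – cytochrome c with DEVD-Rh110 · Timing – 30 min compound preincubation, 50 min activation, room temperature · Detection – Rh110 fluorescence, excitation 480 nm, emission 540 nm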
Casp3 UBC13 ctr: counter-screen for UBC13 inhibitors: human caspase-3 inhibition; Recombinant caspase-3, Caspase-Glo 3/7 luminescence, 60 min; inhibition, % at 20 µM; shares compounds with UBC13 inh; hit rate 4% among 1,400;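 active = mean inhibition across replicates above about 26%, limit read from the data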;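 also: plate controls were DMSO with caspase-3 for no effect and DMSO wells lacking enzyme for full effect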
UBC13 conf: confirmation of human UBC13 polyubiquitin inhibitors; shares compounds with UBC13 inh; UBC13 polyubiquitination, TR-FRET, biochemical; inhibition, % at 10 µM; hit rate 68% among 1,400; AID 488859; in the data active = inhibition above about 45%
Active calls of the source: *; ? = inconclusive; / = no result shown. Compounds with a hit are over-represented: about 3% of the library has one in this group of screens.

SMILES	iPSC survival up	UBC13 inh	MIN6 prolif	MPTP inh	Exocytosis inh	Apaf-1 inh	Casp3 UBC13 ctr	UBC13 conf
Cc1ccc(S(=O)(=O)N2CCOCC2)cc1C(=O)N1CCN(c2ncccn2)CC1	0	-4	-5	1	-7	5	/	/
COC(=O)[C@@H](Cc1c[nH]c2ccccc12)NC(=O)CCC(=O)c1ccc(Br)cc1	-1	13	1	0	-6	-4	/	/
CC1CCCCC1NC(=O)COC(=O)c1ccc2c(=O)n3c(nc2c1)CCC3 (configuration not stated)	-1	-9	-4	0	-12	2	/	/
CCC(=O)NC(=S)NNC(=O)c1ccc([N+](=O)[O-])cc1	4	68*	-2	-2	1	-3	4	87*
CCC(C)[C@H]1CNCCN1CCc1cc(C(F)(F)F)cc(C(F)(F)F)c1 (some centres not stated)	-6	60*	-9	1	-8	19	-6	30
CN(C)CCCNC(=O)c1ccc(-c2nc(-c3ccc(Cl)cc3)cs2)cc1	-3	54*	-6	-10	39	40	2	68*
COc1ccc(NC(=O)Nc2ccc(F)cc2)cn1	0	0	-2	0	-11	1	/	/
Cn1c2ccc(F)cc2c2nc3ccccc3nc21	0	51*	2	1	4	4	9	14
COc1cccc(OC)c1OCCCCCCN1CCN(C)CC1	0	8	0	0	2	4	/	/
CCCC(=O)N(CCN1CCOCC1)c1nc2c(C)cccc2s1	0	69*	-2	1	?	14	-5	73*
COc1ccc([N+](=O)[O-])cc1NC(=O)CSCc1ccc(Br)cc1	-3	-4	-5	1	-4	11	/	/
NC(=O)c1c(NC(=O)C(=O)NCCCN2CCOCC2)sc2c1CCCC2	0	52*	0	-1	1	2	0	73*
COc1ccc(/C=C/C(=O)Nc2cc(S(=O)(=O)N3CCCCC3)ccc2N2CCCCC2)cc1OC	0	2	0	1	-6	22	/	/
COc1ccc(-c2nc3c4ccccc4ccn3c2CC2CCCCC2)cc1OC	-2	/	/	0	1	/	/	/
C#CCOCCOCCOCCNc1nc(N2CCN(C(=O)[C@H](CCCCN)n3cc([C@@H](N)CC(C)C)nn3)CC2)nc(N2CCN(C(=O)[C@H](Cc3cc4ccccc4[nH]3)n3cc([C@@H](N)Cc4ccc(O)cc4)nn3)CC2)n1	-1	103*	0	-4	30	6	2	116*
CN(C)C=NC(=O)c1[nH]c2ccc(Cl)cc2c1-c1ccccc1	-1	18	-7	2	-13	21	/	/
O=C(COC(=O)CNC(=O)c1ccccc1F)NC12CC3CC(CC(C3)C1)C2	6	4	0	0	4	-5	/	/
CC(C)CC(C(=O)NC(C)(C)C)N(CC1CCCO1)C(=O)c1snc(C(N)=O)c1N (configuration not stated)	2	78*	2	-1	16	0	-4	81*
O=C(CCCCn1c(=O)c2ccccc2n(Cc2ccccc2)c1=O)NC1CCN(Cc2ccccc2)CC1	0	94*	-4	0	24	4	1	108*
CNC(=O)c1ccccc1NC(=O)c1cccc(S(=O)(=O)N2CCC(C)CC2)c1	1	50*	2	2	6	13	2	58*
CCOC(=O)c1c(C)n(-c2ccc(C)cc2)c2ccc(OCC(O)CNCCCO)cc12 (configuration not stated)	-4	62*	-6	31	2	14	0	64*
O=C(Cc1ccccc1)NCC(=O)OCc1cccc([N+](=O)[O-])c1	0	9	-3	-1	-1	-9	/	/
Cc1ccccc1C(=O)NCC(=O)NNC(=S)NC(=O)c1ccccc1	-1	80*	0	-1	-5	3	1	82*
CC(=O)NNC(=O)CCn1c2c(c3ccccc31)CCCC2	0	5	-4	2	-5	-3	/	/
N#C/C(=C(/O)c1ccc(Br)s1)c1nc2ccccc2[nH]1	-1	11	0	3	2	1	/	/
SMILES	iPSC survival up	UBC13 inh	MIN6 prolif	MPTP inh	Exocytosis inh	Apaf-1 inh	Casp3 UBC13 ctr	UBC13 conf
COc1cccc(/C=N\NC(=O)c2sc(N)nc2C)c1OC	3	105*	-2	-2	3	-2	15	110*
COc1cccc(CNc2nc(-c3cccnc3)nc3ccccc23)c1	0	53*	-4	-1	-2	-10	3	42
Cn1c(=O)c2cc(NC(=S)NC3CCCCC3)ccc2n1Cc1ccc(Cl)cc1	-3	/	/	2	-4	/	/	/
Cc1cc(N2CCN(C(C(=O)NC3CCCC3)C(C)C)CC2)c2ccccc2n1 (configuration not stated)	/	/	/	-1	6	/	/	/
CC1=CC(C)(C)n2c(O)c(N=NC(N)=S)c3cccc1c32	-1	76*	1	3	0	9	-1	94*
CC1CCN(C(=O)c2ccc3c(c2NCCO)C(=O)c2ccccc2C3=O)CC1	0	-363	0	6	7	4	/	/
CC(Oc1cccc(Br)c1)C(=O)NNC(=O)c1ccccn1 (configuration not stated)	-2	47*	-6	-1	-2	3	-5	91*
CN1C[C@@H](CO)O[C@@H](n2cnc3c(N4CCOCC4)ncnc32)C1	4	/	/	0	10	/	/	/
O=C(NCCNC(=O)c1cc(OCC(F)(F)F)ccc1OCC(F)(F)F)Nc1ccc(Cl)cc1	/	-1	-5	/	/	19	/	/
Cc1cc2nc(NCCCO)n(CC(=O)c3cc(C(C)(C)C)c(O)c(C(C)(C)C)c3)c2cc1C	2	70*	-9	38	3	27	1	49*
COc1ccc(S(=O)(=O)Nc2cc3[nH]c(=O)oc3cc2C)cc1	0	-1	0	0	-6	-1	/	/
